Data reported in ChEMBL document CHEMBL4765367, “Design, synthesis and antimicrobial evaluation of novel glycosylated-fluoroquinolones derivatives” (Eur J Med Chem, 2020).
In brackets after ≈: the same amount, converted by molar mass. Counter-ions that a name gives are not always drawn. Activity calls are given as the source filed them. The rule behind the calls is not given here.

What was measured:
Fusarium solani = assay: Antifungal activity against Fusarium solani ATCC 36031 assessed as reduction in fungal growth incubated for 48 hrs by broth microdilution method; format: functional
In short: (§1)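 Conidia were harvested from cultures grown on malt extract agar at 30 °C for 7 d and counted by hemocytometer (mean of three counts). Stock suspensions were diluted 1:50 in malt extract broth. Compounds were made as 4.0 mg/mL DMSO stocks and two-fold serially diluted in broth. Plates were incubated at 30 °C for 48 h and read at A405. MIC is the lowest concentration with no viability. Fluconazole was the positive control, DMSO the vehicle; triplicate.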

Listeria monocytogenes = assay: Antimicrobial activity against Listeria monocytogenes ATCC 19115 assessed as inhibition of microbial growth incubated for 24 hrs by microbroth dilution method; format: functional
In short: (§2)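 Bacteria were grown in suitable medium at 37 °C for 24 h and adjusted to 0.5 McFarland. Compound DMSO stocks were two-fold serially diluted in broth, and 10^6 inoculum was added. Plates were incubated at 37 °C for 24 h and read at A625. MIC is the lowest concentration showing no viability. Fluoroquinolone positive controls, DMSO negative, sterility and growth controls were included; triplicate.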

Stachybotrys chartarum [1] = assay: Antifungal activity against Stachybotrys chartarum IBT 7711 assessed as reduction in fungal growth incubated for 48 hrs by broth microdilution method; format: functional; in short: as §1
Escherichia coli [2] = assay: Antimicrobial activity against Escherichia coli O157:H7 assessed as inhibition of microbial growth incubated for 24 hrs by microbroth dilution method; format: functional
Escherichia coli [3] = assay: Antimicrobial activity against Escherichia coli ATCC 8739 assessed as inhibition of microbial growth incubated for 24 hrs by microbroth dilution method; format: functional; in short: as §2
Escherichia coli [4] = assay: Antimicrobial activity against fluoroquinolone-resistant Escherichia coli assessed as inhibition of microbial growth incubated for 24 hrs by microbroth dilution method; format: functional
Staphylococcus aureus [5] = assay: Antimicrobial activity against methicillin-sensitive Staphylococcus aureus ATCC 9253 assessed as inhibition of microbial growth incubated for 24 hrs by microbroth dilution method; format: functional; in short: as §2
Staphylococcus aureus [6] = assay: Antimicrobial activity against methicillin-resistant Staphylococcus aureus ATCC 33591 assessed as inhibition of microbial growth incubated for 24 hrs by microbroth dilution method; format: functional
L6 = assay: Cytotoxicity against rat L6 cells assessed as inhibition of cell viability incubated for 24 hrs by MTT assay; format: cell-based; details: L6, 24 h
In short: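 L6 rat myoblasts were grown in glucose-DMEM with 10% FBS, 1 mM L-glutamine, penicillin and streptomycin at 37 °C in 5% CO2. They were seeded at 2 × 10^4 cells/well and allowed to attach for 24 h. Cells were exposed to graded concentrations for 24 h, with 0.1% DMSO as vehicle. MTT (0.5 mg/mL) was added for 4 h, formazan was dissolved in DMSO, and A570 was read. Viability is given relative to vehicle. IC50 came from dose-effect curves; triplicate.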

Candida albicans = assay: Antifungal activity against Candida albicans ATCC 10231 assessed as reduction in fungal growth incubated for 48 hrs by broth microdilution method; format: functional
Aspergillus flavus = assay: Antifungal activity against Aspergillus flavus ATCC 9643 assessed as reduction in fungal growth incubated for 48 hrs by broth microdilution method; format: functional; in short: as §1
Penicillium chrysogenum = assay: Antifungal activity against Penicillium chrysogenum ATCC 10106 assessed as reduction in fungal growth incubated for 48 hrs by broth microdilution method; format: functional; in short: as §1
Pseudomonas aeruginosa = assay: Antimicrobial activity against Pseudomonas aeruginosa ATCC 9627 assessed as inhibition of microbial growth incubated for 24 hrs by microbroth dilution method; format: functional; in short: as §2
Salmonella enterica = assay: Antimicrobial activity against Salmonella enterica ATCC 13312 assessed as inhibition of microbial growth incubated for 24 hrs by microbroth dilution method; format: functional; in short: as §2
Escherichia coli [7] = assay: Antimicrobial activity against Escherichia coli NCTC 11954 producing penicillinase assessed as inhibition of microbial growth incubated for 24 hrs by microbroth dilution method; format: functional; in short: as §2
Stachybotrys chartarum [8] = assay: Potency index, ratio of fluconazole MIC to test compound MIC for Stachybotrys chartarum IBT 7711 measured after 48 hrs by broth microdilution method; format: functional
Escherichia coli [9] = assay: Potency index, ratio of norfloxacin MIC to test compound MIC for fluoroquinolone-resistant Escherichia coli measured after 24 hrs by microbroth dilution method; format: functional
Escherichia coli [10] = assay: Potency index, ratio of ciprofloxacin HCl MIC to test compound MIC for fluoroquinolone-resistant Escherichia coli measured after 24 hrs by microbroth dilution method; format: functional

| Compound | MIC (Fusarium solani) [µM] | MIC (Listeria monocytogenes) | MIC (Stachybotrys chartarum [1]) [µM] | MIC (Escherichia coli [2]) [µM] | MIC (Escherichia coli [3]) | MIC (Escherichia coli [4]) [µM] | MIC (Staphylococcus aureus [5]) | MIC (Staphylococcus aureus [6]) | IC50 (L6) [µM] | MIC (Candida albicans) | MIC (Aspergillus flavus) | MIC (Penicillium chrysogenum) [µM] | MIC (Pseudomonas aeruginosa) | MIC (Salmonella enterica) | MIC (Escherichia coli [7]) | Ratio (Stachybotrys chartarum [8]) | Ratio (Escherichia coli [9]) | Ratio (Escherichia coli [10]) |
| --- | --- | --- | --- | --- | --- | --- | --- | --- | --- | --- | --- | --- | --- | --- | --- | --- | --- | --- |
| COc1c(N2C[C@@H]3CCCN(C(C)=O)[C@@H]3C2)c(F)cc2c(=O)c(C(=O)N[C@H]3C(OC(C)=O)O[C@H](COC(C)=O)[C@@H](OC(C)=O)[C@@H]3OC(C)=O)cn(C3CC3)c12 (stereo not given in full) | 324 (≈ 250 µg/mL) | < 5 µM | 324 (≈ 250 µg/mL) | 162 | 162 µM | 485 | inactive | 162 µM | 5.53 | 80.9 µM (≈ 62.5 µg/mL) | 162 µM (≈ 125 µg/mL) | 162 (≈ 125 µg/mL) | 324 µM | inactive | inactive | – | – | – |
| CCn1cc(C(=O)N[C@H]2C(OC(C)=O)O[C@H](COC(C)=O)[C@@H](OC(C)=O)[C@@H]2OC(C)=O)c(=O)c2cc(F)c(N3CCN(C(C)=O)CC3)cc21 (stereo not given in full) | 181 (≈ 125 µg/mL) | inactive | 45.3 (≈ 31.3 µg/mL) | 45.3 | inactive | 136 | inactive | 362 µM | 5.32 | 5.6 µM (≈ 3.87 µg/mL) | 362 µM (≈ 250 µg/mL) | 45.3 (≈ 31.3 µg/mL) | inactive | 11.3 µM | 181 µM | 2 | 2 | – |
| O=C(O)c1cn(C2CC2)c2cc(N3CCNCC3)c(F)cc2c1=O [CIPROFLOXACIN HYDROCHLORIDE] | < 10.6 | 0.5 µM | 85 | – | – | – | < 5.2 µM | < 5.2 µM | – | 0.3 µM | inactive | < 10.6 | < 5.2 µM | < 5.2 µM | – | – | – | – |
| CC(=O)OC[C@H]1OC(OC(C)=O)[C@H](NC(=O)c2cn(C3CC3)c3cc(N4CCN(C(C)=O)CC4)c(F)cc3c2=O)[C@@H](OC(C)=O)[C@@H]1OC(C)=O (stereo not given in full) | 356 (≈ 250 µg/mL) | inactive | 356 (≈ 250 µg/mL) | 178 | inactive | 267 | inactive | inactive | 3.62 | inactive | 712 µM (≈ 500 µg/mL) | < 5.6 | 11.1 µM | 11.1 µM | inactive | – | – | 2 |
| OC(Cn1cncn1)(Cn1cncn1)c1ccc(F)cc1F [FLUCONAZOLE] | 102 (≈ 31.3 µg/mL) | – | 102 (≈ 31.3 µg/mL) | – | – | – | – | – | – | 408 µM (≈ 125 µg/mL) | 51 µM (≈ 15.6 µg/mL) | 204 (≈ 62.5 µg/mL) | – | – | – | – | – | – |
| COc1c(N2C[C@@H]3CCCN(C(C)=O)[C@@H]3C2)c(F)cc2c(=O)c(C(=O)N[C@H]3C(O)O[C@H](CO)[C@@H](O)[C@@H]3O)cn(C3CC3)c12 (stereo not given in full) | 207 (≈ 125 µg/mL) | 103 µM | 1.7 (≈ 1.03 µg/mL) | 828 | 207 µM | 310 | inactive | 207 µM | 5.08 | 207 µM (≈ 125 µg/mL) | 207 µM (≈ 125 µg/mL) | 1.7 (≈ 1.03 µg/mL) | 51.8 µM | inactive | 207 µM | 100 | – | – |
| CCn1cc(C(=O)O)c(=O)c2cc(F)c(N3CCNCC3)cc21 [NORFLOXACIN] | 391 (≈ 125 µg/mL) | < 5.9 µM | 196 (≈ 62.5 µg/mL) | < 5.9 | 48.9 µM | 294 | 24.4 µM | 24.4 µM | 3.43 | < 5.9 µM | 783 µM (≈ 250 µg/mL) | 196 (≈ 62.5 µg/mL) | 98 µM | < 5.9 µM | 24.4 µM | – | – | – |
| CC(=O)N1CCN(c2cc3c(cc2F)c(=O)c(C(=O)N[C@H]2C(O)O[C@H](CO)[C@@H](O)[C@@H]2O)cn3C2CC2)CC1 (stereo not given in full) | 468 (≈ 250 µg/mL) | inactive | 468 (≈ 250 µg/mL) | 234 | inactive | 702 | inactive | inactive | 4.03 | inactive | 234 µM (≈ 125 µg/mL) | 234 (≈ 125 µg/mL) | inactive | inactive | inactive | – | – | – |
| COc1c(N2C[C@@H]3CCCN[C@@H]3C2)c(F)cc2c(=O)c(C(=O)O)cn(C3CC3)c12 [MOXIFLOXACIN] | 286 (≈ 115 µg/mL) | < 0.5 µM | 2.3 (≈ 0.923 µg/mL) | < 0.5 | < 0.5 µM | 3.4 | < 0.5 µM | < 0.5 µM | 5.78 | 1.1 µM (≈ 0.442 µg/mL) | 286 µM (≈ 115 µg/mL) | 1.1 (≈ 0.442 µg/mL) | 71.5 µM | < 4.3 µM | < 0.5 µM | – | – | – |
| CCn1cc(C(=O)N[C@H]2C(O)O[C@H](CO)[C@@H](O)[C@@H]2O)c(=O)c2cc(F)c(N3CCN(C(C)=O)CC3)cc21 (stereo not given in full) | 239 (≈ 125 µg/mL) | inactive | 120 (≈ 62.5 µg/mL) | 59.9 | inactive | 89.8 | inactive | 478 µM | 3.72 | 59.9 µM (≈ 31.3 µg/mL) | 478 µM (≈ 250 µg/mL) | 120 (≈ 62.5 µg/mL) | inactive | 14.9 µM | 239 µM | – | 3 | – |
